Results: ChEMBL document CHEMBL1130297, “Synthesis of 5,6-dihydro-4-hydroxy-2-pyrones as HIV-1 protease inhibitors: the profound effect of polarity on antiviral activity” (J Med Chem, 1997)

Key:
[1] = molecular target: Human immunodeficiency virus type 1 protease (Human immunodeficiency virus 1, UniProt Q72874); test: In vitro inhibition activity against HIV-1 protease.
Method in brief: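 HIV-1 protease inhibition read by HPLC assay at pH 6.2, modified from an earlier method. Buffer: 1.0 mM dithiothreitol, 80 mM MES, 160 mM NaCl, 1.0 mM EDTA, 0.1% polyethylene glycol (MW 8000). Final protease concentration 1.5 nM. IC50 values reported.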

CCRF-CEM = test: Antiviral activity in HIV infected CEM cells.; assay type: functional, cell-based; conditions: Homo sapiens
Method in brief: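 Cytopathic-effect protection assay in HIV-infected CEM cells by a standard protocol. EC50 taken as the concentration at which 50% of cells are protected from cytopathic effects.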

[2] = Cytotoxicity in CEM cells in the absence of virus; assay type: cell-based; conditions: human, CEM (CCRF-CEM) cells; read-out: TC50 (the source's name)
Method in brief: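 Toxicity read in uninfected CEM cells (no virus present), run alongside the cellular antiviral protocol. Reported as TC50.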

SMILES	IC50 [1] [µM]	EC50 (CCRF-CEM) [µM]	CC50 [2] [µM]
Cc1cc(SC2=C(O)OC(CCc3ccccc3)(c3ccc(OCCO)cc3)CC2=O)c(C(C)(C)C)cc1O (stereo not drawn)	0.0037	4.2	27
COCc1cc(C(C)(C)C)c(SC2=C(O)OC(CCc3ccccc3)(c3ccc(OCCO)cc3)CC2=O)cc1C (stereo not drawn)	0.0045	> 18	18
Cc1ccc(C(C)(C)C)c(SC2=C(O)OC(CCc3ccc(N)cc3)(c3ccccc3)CC2=O)c1 (stereo not drawn)	0.024	> 54	54
Cc1ccc(C(C)(C)C)c(SC2=C(O)OC(CCc3ccccc3)(c3ccc(N)cc3)CC2=O)c1 (stereo not drawn)	0.032	> 67	67
Cc1cc(SC2=C(O)OC(CCc3ccccc3)(c3ccccc3)CC2=O)c(C(C)(C)C)cc1O (stereo not drawn)	0.033	> 23	23
Cc1cc(SC2=C(O)OC(CCc3ccccc3)(c3ccc(OCCO)cc3)CC2=O)c(C(C)(C)C)cc1CO (stereo not drawn)	0.0014	4.2	67
Cc1cc(SC2=C(O)OC(CCc3ccc(O)cc3)(c3ccccc3)CC2=O)c(C(C)(C)C)cc1CO (stereo not drawn)	0.0017	4.7	> 100
Cc1cc(SC2=C(O)OC(CCc3cccc(O)c3)(c3ccccc3)CC2=O)c(C(C)(C)C)cc1CO (stereo not drawn)	0.0025	6.1	> 100
Cc1ccc(C(C)(C)C)c(SC2=C(O)OC(CCc3ccc(O)cc3)(c3ccccc3)CC2=O)c1 (stereo not drawn)	0.011	> 69	69
Cc1cc(SC2=C(O)OC(CCc3ccc(O)cc3)(c3ccc(O)cc3)CC2=O)c(C(C)(C)C)cc1CO (stereo not drawn)	0.12	> 21	21
Cc1ccc(C(C)(C)C)c(SC2=C(O)OC(CCc3ccccc3)(c3ccc(OCCO)cc3)CC2=O)c1 (stereo not drawn)	0.012	9.4	23
Cc1cc(SC2=C(O)OC(CCc3ccc(N)cc3)(c3ccccc3)CC2=O)c(C(C)(C)C)cc1CO (stereo not drawn)	0.0031	3.7	94
Cc1cc(SC2=C(O)OC(CCc3ccccc3)(c3ccccc3)CC2=O)c(C(C)(C)C)cc1OCCO (stereo not drawn)	0.0068	> 20	20
COc1cc(C(C)(C)C)c(SC2=C(O)OC(CCc3ccccc3)(c3ccccc3)CC2=O)cc1C (stereo not drawn)	0.015	> 33	33
Cc1ccc(C(C)(C)C)c(SC2=C(O)OC(CCc3ccccc3)(c3ccccc3)CC2=O)c1 (stereo not drawn)		> 55	55
Cc1ccc(C(C)(C)C)c(SC2=C(O)OC(CCc3ccccc3)(c3ccc(O)cc3)CC2=O)c1 (stereo not drawn)	0.04	> 23	23

The next compounds have a lower EC50 (CCRF-CEM) than those just listed; values first:

IC50 [1] [µM]	EC50 (CCRF-CEM) [µM]	SMILES	CC50 [2] [µM]
0.0032	1.4	Cc1cc(SC2=C(O)OC(CCc3ccc(N)cc3)(C3CCCCC3)CC2=O)c(C(C)(C)C)cc1CO (stereo not drawn)	80
0.0066	2.5	Cc1cc(SC2=C(O)OC(CCc3ccccc3)(c3ccccc3)CC2=O)c(C(C)(C)C)cc1CO (stereo not drawn)	66
0.0027	0.5	Cc1cc(SC2=C(O)OC(CCc3ccc(N)cc3)(C(C)C)CC2=O)c(C(C)(C)C)cc1CO (stereo not drawn)	> 100
	2	COc1ccc(C2(CCc3ccc(O)cc3)CC(=O)C(Sc3cc(C)c(CO)cc3C(C)(C)C)=C(O)O2)cc1 (stereo not drawn)	> 100
0.004	3.1	Cc1cc(SC2=C(O)OC(CCc3cccc(N)c3)(c3ccccc3)CC2=O)c(C(C)(C)C)cc1CO (stereo not drawn)	23
0.0064	1.8	Cc1cc(SC2=C(O)OC(CCc3ccccc3)(c3ccc(OCCO)cc3)CC2=O)c(C(C)(C)C)cc1OCCO (stereo not drawn)	25
0.0043	2.5	Cc1cc(SC2=C(O)OC(C)(CCc3ccc(O)cc3)CC2=O)c(C(C)(C)C)cc1CO (stereo not drawn)	> 100
0.0036	0.6	Cc1cc(SC2=C(O)OC(CCc3ccc(O)cc3)(C(C)C)CC2=O)c(C(C)(C)C)cc1CO (stereo not drawn)	> 100
0.0041	0.5	Cc1cc(SC2=C(O)OC(CCc3ccc(O)cc3)(C3CCCCC3)CC2=O)c(C(C)(C)C)cc1CO (stereo not drawn)	75
